{
  "source": "ChEMBL document CHEMBL4251717",
  "about": "“Bioactive α-Pyrone Derivatives from the Endolichenic Fungus Dothideomycetes sp. EL003334” (J Nat Prod, 2018)",
  "key": {"[1]": {"system": "BV-2", "test": "Antiinflammatory activity in […] BV2 cells assessed as inhibition of LPS-induced NO production preincubated for 3 hrs followed by LPS stimulation measured after 24 hrs by Griess assay", "assay_type": "functional, cell-based", "procedure,_shortened": "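BV2 cells pretreated with compound for 3 h, then LPS (1 μg/mL) for 24 h. Nitrite in conditioned medium taken as NO indicator. Supernatant mixed 1:1 with Griess reagent (0.1% N-(1-naphthyl)ethylenediamine, 1% sulfanilamide in 5% phosphoric acid), 10 min at room temperature. A540 read. Concentration from a sodium nitrite standard curve made in phenol red-free DMEM. IC50 reported.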"}, "[2]": {"system": "BV-2", "test": "Antiinflammatory activity in […] BV2 cells assessed as inhibition of LPS-induced PGE2 production preincubated for 3 hrs followed by LPS stimulation measured after 24 hrs by ELISA", "assay_type": "functional, cell-based", "procedure,_shortened": "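Pretreatment of BV2 cells with compound for 3 h, then LPS (1 μg/mL) stimulation for 24 h. PGE2 in culture medium measured by ELISA/enzyme immunoassay kit.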"}, "[3]": {"system": "BV-2", "test": "Inhibition of iNOS protein expression level in LPS-induced […] BV2 cells preincubated for 3 hrs followed by LPS stimulation measured after 24 hrs by Western blot analysis", "assay_type": "functional, cell-based", "procedure,_shortened": "(§1)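 BV2 cells pretreated 3 h with compound, then LPS (1 μg/mL) for 24 h. Cells lysed in 20 mM Tris-HCl pH 7.4 with protease inhibitors. Protein quantified by Lowry. Equal protein run on 7.5% and 12% SDS-PAGE, transferred to nitrocellulose and probed with anti-iNOS, anti-COX-2 and anti-actin antibodies, ECL detection.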"}, "[4]": {"system": "BV-2", "test": "Cytotoxicity against […] BV2 cells assessed as reduction in cell viability up to 80 uM after 24 hrs by MTT assay", "assay_type": "cell-based", "settings": "bv-2, 24 h", "procedure,_shortened": "(§2)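 BV2 cells (1 × 10^5 cells/well) exposed to compound for 24 h, at concentrations up to 80 μM. MTT added to 0.5 mg/mL final for 3 h. Formazan dissolved in acidic 2-propanol and read at 540 nm. Untreated cells set as 100% viability.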"}, "[5]": {"system": "BV-2", "test": "Antiinflammatory activity in LPS-induced […] BV2 cells assessed as inhibition of IL-1beta mRNA expression level preincubated for 3 hrs followed by LPS stimulation measured after 6 hrs by qRT-PCR analysis", "assay_type": "functional, cell-based", "procedure,_shortened": "(§3)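 BV2 microglia in DMEM with 10% heat-inactivated FBS, penicillin/streptomycin and 2 mM L-glutamine, 37 °C, 5% CO2. Cells incubated with compound for 3 h, then LPS (1 μg/mL) for 6 h. Il1b, Il6 and Tnf mRNA measured by RT-qPCR with GAPDH as endogenous control. Relative expression by comparative Ct (2−ΔΔCt). Mean of three independent experiments.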"}, "[6]": {"system": "BV-2", "test": "Antiinflammatory activity in LPS-induced […] BV2 cells assessed as inhibition of IL-6 mRNA expression level preincubated for 3 hrs followed by LPS stimulation measured after 6 hrs by qRT-PCR analysis", "assay_type": "functional, cell-based", "procedure,_shortened": "as §3"}, "[7]": {"system": "BV-2", "test": "Cytotoxicity against […] BV2 cells assessed as reduction in cell viability up to 40 uM after 24 hrs by MTT assay", "assay_type": "cell-based", "settings": "bv-2, 24 h", "procedure,_shortened": "as §2"}, "[8]": {"system": "BV-2", "test": "Inhibition of COX2 protein expression level in LPS-induced […] BV2 cells preincubated for 3 hrs followed by LPS stimulation measured after 24 hrs by Western blot analysis", "assay_type": "functional, cell-based", "procedure,_shortened": "as §1"}, "[9]": {"system": "BV-2", "test": "Antiinflammatory activity in LPS-induced mouse BV2 cells assessed as inhibition of TNF-alpha mRNA expression level preincubated for 3 hrs followed by LPS stimulation measured after 6 hrs by qRT-PCR analysis"}},
  "note": "The source made the active and inactive calls. No cut-off for these calls is given here.",
  "data": [
    {"smiles": "COc1cc([C@@H](O)CCCCCC[C@@H](C)O)oc(=O)c1CO", "values": [
      {"measurement": "inhibition", "setting": "[1]", "value": "inactive"}
    ]},
    {"smiles": "CCCCCCCC[C@H](O)c1cc(OC)c(CO)c(=O)o1", "values": [
      {"measurement": "inhibition", "setting": "[2]", "value": "Dose-dependent effect"},
      {"measurement": "inhibition", "setting": "[3]", "value": "Dose-dependent effect"},
      {"measurement": "IC50", "setting": "[1]; Mus musculus", "value": 15, "unit": "µM"},
      {"measurement": "Activity", "setting": "[4]", "value": "Toxic"},
      {"measurement": "inhibition", "setting": "[5]", "value": "Dose-dependent effect"},
      {"measurement": "inhibition", "setting": "[6]", "value": "Dose-dependent effect"},
      {"measurement": "Activity", "setting": "[7]", "value": "Non-Toxic"},
      {"measurement": "inhibition", "setting": "[8]", "value": "Dose-dependent effect"},
      {"measurement": "inhibition", "setting": "[9]", "value": "Dose-dependent effect"}
    ]}
  ]
}
